# Results of several laboratories.
# Protocols differ between the studies behind these lines.
# Read-out: metabolic stability
SMILES,test system,conditions,half-life
O=S(=O)(Nc1cccc(-c2nnn[nH]2)c1)c1ccc(F)c(F)c1,"mouse, liver microsomes",,346 min
CC1=C(C(=O)O)C(=O)/C(=C\c2cc(C)n(-c3ccccc3C(F)(F)F)c2C)N1,"mouse, liver microsomes",1 µM,79 min
Fc1ccc2nc(Cc3c[nH]c4c(F)cccc34)[nH]c2c1,"mouse, liver microsomes",pH 7.4,7.2 min
O=C(Nc1ccccc1)C1CCN(c2ncc(-c3ccc4c(c3)OCCCO4)s2)CC1,"mouse, liver microsomes",1 µM,< 10 min
CC1=C(C(=O)OCc2ccccc2)C(=O)/C(=C\c2cc(C)n(-c3ccccc3C(F)(F)F)c2C)N1,"mouse, liver microsomes",1 µM,3.1 min
O=C(OC(C(F)(F)F)C(F)(F)F)N1CCc2ccccc2C1,"mouse, liver microsomes",,4 min
Cc1c(CN2CCC(Nc3ncnc4sc(CC(F)(F)F)cc34)CC2)c(O)cc2[nH]c(C#N)cc12,"CD-1 mouse, liver microsomes","1 µM, pH 7.4",> 30 min
COc1ccc2cc(C(=O)Nc3ccc4c(c3)CN(C3CCC(=O)NC3=O)C4=O)ccc2c1 (stereo not drawn),"mouse, liver microsomes",2 µM,180 min
CCOC(=O)NS(=O)(=O)c1sc(CC(C)C)cc1-c1ccc2c(c1)CN(C(=O)OCC)C2,"mouse, liver microsomes","1 µM, pH 7.4",2.1 min
O=c1ccc2ccccc2o1,"mouse, liver microsomes","50 µM, pH 7.4",72 min
Cc1noc([C@H](Cc2c[nH]cn2)NC(=O)CN(CCCc2ccccc2)CC(=O)O)n1,"male mouse, liver microsomes","1 µM, pH 7.4",> 40 min
N=C(N)N1CC=C(c2coc(C(=O)Nc3ccc(C4=CCN(C(=N)N)CC4)c(F)c3)c2)CC1,"CD-1 mouse, liver microsomes",1 µM,> 60 min
O=S(=O)(Nc1cccc(-c2nnn[nH]2)c1)c1cc(C(F)(F)F)cc(C(F)(F)F)c1,"mouse, liver microsomes",,535 min
O=C1CCN(C(=O)Nc2ccc(F)c(Cl)c2)[C@H]2CCCC[C@@H]12 (relative stereo),"mouse, liver microsomes",,> 32 min
COC(=O)c1csc(C(=O)c2c[nH]c3ccccc23)n1,"mouse, liver microsomes",,11 min
CC(C)Oc1cccc(-c2cnc(N3CCC(C(N)=O)CC3)s2)c1,"mouse, liver microsomes",1 µM,> 30 min
CO[C@@H](C[C@H]1C(C)=CC[C@@H]2[C@]3(C)C[C@H](O[C@@H]4O[C@@H](C)[C@H](OC(=O)c5cccc(O)c5)[C@@H](O[C@@H]5O[C@H](CO)[C@@H](O)[C@H](O)[C@H]5NC(C)=O)[C@H]4O)[C@@H](O)C(C)(C)[C@H]3CC[C@]21C)[C@H](N)C(=O)O.O=C(O)C(F)(F)F,"mouse, hepatocytes",1 µM,296 min
CC[C@@H]1C=CC(=O)O[C@@H]1C[C@@H](O)[C@H](C)[C@H](O)[C@@H](C)Cc1ccc(F)cc1,"mouse, liver microsomes",,3 min
CCS(=O)(=O)Nc1ccc(OCCOCCOCCOCCOc2ccc(NS(=O)(=O)CC)cc2-c2cn(C)c(=O)c3ccccc23)c(-c2cn(C)c(=O)c3ccccc23)c1,"mouse, liver microsomes",,< 2.3 min
N=c1c2c(-c3ccccc3)c(-c3ccccc3)n(Cc3ccccc3)c2ncn1C1CCOCC1,"male CD-1 mouse, liver microsomes","1 µM, pH 7.4",30 min
CN1CC(Cc2cccc(CNC3(c4ccc(F)cc4)CCCC3)c2)C1,"mouse, liver microsomes","4.6 µM, pH 7.5",~60 min
C=CC(=O)Nc1ccc(N2CCC[C@@H](Nc3ncc(Cl)c(-c4c[nH]c5ccccc45)n3)C2)cc1,"mouse, liver microsomes",,7.2 min
Cc1noc(C)c1-c1ccc2nc(C(=O)NC3CCN(C)CC3)nc(NCc3cccc(Cl)c3)c2c1,"mouse, liver microsomes",,28 min
CC(C)NCC(O)COc1cccc2ccccc12 (stereo not drawn),"mouse, liver microsomes","1 µM, pH 7.4",15.8 min
O=[N+]([O-])c1ccc(CNc2nc(NCc3cccc(C(F)(F)F)c3)nc3[nH]cnc23)cc1,"mouse, liver microsomes","1 µM, pH 7.4",9 min
CC[C@@H]1C=CC(=O)O[C@@H]1C[C@@H](OC)[C@H](C)[C@H](OC)[C@@H](C)Cc1ccc(F)cc1,"mouse, liver microsomes",,< 2.3 min
O=C(N[C@H](Cc1c[nH]c2ccccc12)C(=O)Nc1ccncc1)c1ccc(-c2ccc(F)c(F)c2)cc1F,"mouse, liver microsomes",,39 min
CCOC(=O)C1=C(C)N/C(=C/c2cc(CC)n(-c3ccccc3C(F)(F)F)c2CC)C1=O,"mouse, liver microsomes",1 µM,12 min
COc1ccc(NC(=O)[C@H]2c3ccccc3C(=O)N(CC(C)C)[C@@H]2c2cccs2)cc1Cl (racemic),"female CD-1 mouse, liver microsomes","80 nM, pH 7.4",< 30 min
CCOC(=O)C1=C(C)N/C(=C/c2cc(C)n(-c3ccc(SC)cc3)c2C)C1=O,"mouse, liver microsomes",1 µM,26 min
CNC(=O)[C@H](Cc1c[nH]cn1)NC(=O)CN(CCCc1ccccc1)CC(=O)O,"male mouse, liver microsomes","1 µM, pH 7.4",> 40 min
CCOC(=O)C1=C(C)N/C(=C/c2cc(C)n(-c3ccc(Cl)cc3)c2C)C1=O,"mouse, liver microsomes",1 µM,24 min
CCOc1c(O)cc(Br)c2c1CN1CCc3cc(OCC(F)F)c(O)cc3[C@@H]1C2,"mouse, liver S9","2 µM, pH 7.4",9.63 min
CCOC(=O)C1=C(C)N/C(=C/c2cc(C)n(Cc3ccc(C(F)(F)F)cc3)c2C)C1=O,"mouse, liver microsomes",1 µM,17 min
CCCCOC(=O)NS(=O)(=O)c1sc(CC(C)C)cc1-c1ccc2c(c1)CN(C(C)=O)CC2,"mouse, liver microsomes","1 µM, pH 7.4",2.2 min
CC1=C(C(N)=O)C(=O)/C(=C\c2cc(C)n(-c3ccccc3C(F)(F)F)c2C)N1,"mouse, liver microsomes",1 µM,19 min
O=C(Nc1cncc(-c2nc3ccccc3o2)c1)c1ccc(N2CCNCC2)c([N+](=O)[O-])c1,"CD-1 mouse, liver microsomes","1 µM, pH 7.4",> 110 min
CCOC(=O)C1=C(C)N/C(=C/c2cc(C)n(-c3ccc(F)cc3F)c2C)C1=O,"mouse, liver microsomes",1 µM,23 min
O=S(=O)(Nc1cccc(-c2nnn[nH]2)c1)c1ccc(C(F)(F)F)c(F)c1,"mouse, liver microsomes",,174 min
